The list is not random: actives were taken first. Their share in the collection is about 2.8%.
MC4R antag cAMP – human MC4R antagonism in cAMP assay; AID 540295; MC4R-expressing cells, MTII-stimulated cAMP, LANCE TR-FRET; 0.48% of 360,000 active; inhibition, % at 6.5 µM;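 active = inhibition above its plate's cutoff, the mean of tested wells on that plate plus 3 SD, cut at about 29% in these data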
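Assay system: U2OS cells stably expressing human melanocortin 4 receptor (MC4R) / Dosing: 6.5 µM / Timing: compound 30 min, challenge 1 h, detection 1 h / Measured by: Eu-cAMP/anti-cAMP TR-FRET, emission 671 nm / Replicates: singlicate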
EBI2 antag – blocks human EBI2 receptor beta-arrestin signaling | P32249 | 0.81% of 360,000 active | inhibition, % at 5 µM | AID 651636 | EBI2 beta-arrestin recruitment, luminescence, 7a,25-OHC stimulated; in the data active = inhibition above about 38%;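 also: enzyme fragment complementation signal reports receptor beta-arrestin coupling in cells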
Target sequence (P32249 whole entry, looked up, the tested form may be a part): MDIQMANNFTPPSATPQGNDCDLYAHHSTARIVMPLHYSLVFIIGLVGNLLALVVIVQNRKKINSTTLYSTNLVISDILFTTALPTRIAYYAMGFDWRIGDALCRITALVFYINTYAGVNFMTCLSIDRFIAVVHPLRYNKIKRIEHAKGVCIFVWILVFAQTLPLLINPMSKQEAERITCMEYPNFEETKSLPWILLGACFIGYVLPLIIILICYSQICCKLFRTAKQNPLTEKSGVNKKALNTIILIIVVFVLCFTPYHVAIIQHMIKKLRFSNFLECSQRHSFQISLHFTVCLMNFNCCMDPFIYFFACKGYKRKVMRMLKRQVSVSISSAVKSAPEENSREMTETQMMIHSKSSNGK
MC4R ag barr – human MC4R agonism via beta-arrestin. P32245. U2OS MC4R beta-arrestin complementation, luminescence; percent of melanotan II response, DMSO zero. activation, % at 8.9 µM. 0.98% of 360,000 active;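 active = activation above a per-plate cutoff, the mean activation of sample wells on that plate plus 3 SD, cut at about 8% in these data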
m5-HT2A agonist – activates the mouse 5-HT2A serotonin receptor; activation, % at 7.6 µM; 0.66% of 360,000 active; P35363; AID 624169; CHO-K1 mHTR2A beta-arrestin complementation, luminescence; percent of 30 µM serotonin response;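 active = activation above a run cutoff, the mean activation of all tested compounds plus 3 SD, cut at about 14% in these data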
MC4R barr ag – human MC4R beta-arrestin agonism confirmation | shares compounds with MC4R ag barr | U2OS MC4R beta-arrestin recruitment, luminescence; scaled DMSO 0%, Melanotan II 100% | activation, % at 8.9 µM | 31% of 2,400 active;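 active = mean activation across replicates above the hit cutoff set in the earlier primary screen, cut at about 8% in these data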
MOR-DOR barr ag – activates mu-delta opioid heterodimer, MC4R agonist counter-screen | shares compounds with MC4R ag barr | U2OS PathHunter beta-arrestin, beta-gal luminescence; percent of deltorphin B response, DMSO zero | activation, % at 9.2 µM | 5.8% of 2,400 active | AID 602194;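 active = mean activation across replicates exceeds the hit threshold derived in the earlier primary screen, cut at about 18% in these data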
Hits are given with their value; 0 = inactive; - = no result shown.

SMILES	MC4R antag cAMP	EBI2 antag	MC4R ag barr	m5-HT2A agonist	MC4R barr ag	MOR-DOR barr ag
COc1ccc([C@H]2CC(=O)C=C(c3cc(C(F)(F)F)cc(C(F)(F)F)c3)C2)cc1	0	0	0	0	-	-
COc1ccc(Nc2oc(-c3ccc(Cl)cc3)nc2C#N)cc1	0	0	18.0	0	0	0
N#C/C(=C/c1ccc(N2CCCCC2)o1)c1cccc(F)c1	0	0	0	0	-	-
CC(C)CCSc1cc(NCCO)c([N+](=O)[O-])c2nonc12	0	0	0	0	-	-
COc1ccc(NC(=S)N(Cc2ccc(N(C)C)cc2)Cc2ccco2)cc1	0	0	0	0	-	-
OC(CNCCC1C=Nc2ccccc21)Cn1c2ccc(Cl)cc2c2cc(Cl)ccc21 (stereo not given)	0	0	17.2	0	0	31.2
COc1ccc(N2CCN(C(=O)CCCNC(=O)Cn3cnc4sc(C)c(C)c4c3=O)CC2)cc1	0	0	0	0	-	-
O=C(O)CCCCCN1C(=O)/C(=C\c2cn(-c3ccccc3)nc2-c2cccs2)SC1=S	0	0	26.3	0	10.0	0
CC(=O)Nc1ccc(S(=O)(=O)N2CCN(CCc3ccccc3)CC2)cc1	0	0	0	0	-	-
Cc1ccc(C)c(OCC(=O)OCc2csc(CC(=O)Nc3ccccc3C)n2)c1	0	0	0	0	-	-
COc1ccc(-c2noc(N3CCC(C(=O)Nc4ccc(OC)c(OC)c4)CC3)n2)cc1	0	0	12.9	0	0	0
CNc1ccc(-c2cccc(CO)c2)cn1	0	0	0	0	-	-
O=C(CSc1nnc(Cc2ccccc2)o1)c1cc(F)ccc1F	0	0	0	0	-	-
O=C(Nc1ccc(N2CCCC2)cc1)c1cccc(Cl)c1	0	0	11	0	0	0
C=CCNC(=O)NC(=O)COC(=O)/C(C#N)=C/c1cc(C)n(CCC(C)C)c1C	0	0	10	0	0	0
CCOC(=O)[C@]12CCCC=C1N(Cc1ccc3c(c1)OCO3)C(=O)[C@H](CC(=O)NCCCN1CCCC1=O)C2	-	0	-	0	-	-
O=C(Nc1ccc(N2CCCC2)cc1)c1cc(Cl)ccc1Cl	0	0	0	0	-	-
O=C(Nc1cc([N+](=O)[O-])ccc1N1CCOCC1)c1ccco1	0	0	0	0	-	-
COc1ccc(NC(=O)Cn2cnc3c(cnn3-c3ccc(C)c(C)c3)c2=O)c(OC)c1	0	0	11.9	0	15.4	0
C(=N\NC1=Nc2cccc3cccc1c23)/c1ccccc1	0	0	14	0	0	0
CCCCCCCCCCCCCCCC(=O)NCCO	0	0	12	0	0	0
N#Cc1c(NC(=O)COC(=O)c2ccc(O)cc2O)sc2c1CCC2	0	0	0	0	-	-
O=C(Nc1ccc(-c2csc(-c3ccccc3)n2)cc1)c1ccccc1Cl	0	0	0	0	-	-
COc1cc(-c2cc(NC=O)c3ncc(-c4cccc(C(F)(F)F)c4)n3c2)cc(OC)c1OC	0	0	22	0	19	0
Cc1cccc(Nc2nc(N)nc(CCl)n2)c1C	0	0	25	0	23	37
SMILES	MC4R antag cAMP	EBI2 antag	MC4R ag barr	m5-HT2A agonist	MC4R barr ag	MOR-DOR barr ag
COc1ccc(C(CCNCc2ccc(OC(C)C)cc2)C(C)C)cc1 (stereo not given)	0	0	15	0	0	0
Cc1nn(Cc2ccccc2Cl)c(C)c1C(=O)NCCN1C(=O)S/C(=C\c2ccccc2)C1=O	0	0	20	0	12	0
CCC1Cc2[nH][nH]c(=O)c2C(CC)O1 (stereo not given)	-	0	-	0	-	-
CC1CCCCN1C(=O)COC(=O)CSc1ccc(C(N)=O)cc1[N+](=O)[O-] (stereo not given)	0	0	0	0	-	-
O=C(COC(=O)/C=C/c1cccc(Cl)c1)NC(=O)NCc1ccccc1	0	0	11	0	0	0
COCc1cc(C)nc(OCC(=O)N/N=C/c2ccc(OC)c(OC)c2)c1C#N	0	0	0	0	-	-
Cc1ccc(C(=O)NC2CCCCC2)cc1S(=O)(=O)N1CCCC1	0	0	0	0	-	-
Cc1cc(C)nc(Nc2nc(-c3ccccc3)cs2)n1	0	0	0	0	-	-
CCN(CC(=O)Nc1c(F)cccc1F)C(=O)c1ccccn1	0	0	0	0	-	-
CCOc1ccc2ccccc2c1/C=N/NC(=O)CNC(=O)c1ccccc1O	0	0	0	0	-	-
c1ccc2c(c1)nnn2Cn1nnc2ccccc21	0	0	0	0	-	-
O=C(O)CCN1C(=O)/C(=C/c2cn(-c3ccccc3)nc2-c2cccs2)SC1=S	0	0	26.5	0	0	0
Cc1ccc2nc(-c3ccc(NC(=O)CN4C(=O)NC(C)(c5ccc(OC(F)F)cc5)C4=O)cc3)sc2c1 (stereo not given)	0	0	18.1	0	0	0
COc1ccc(CNCCC(c2ccc(OC(C)C)cc2)c2ccccc2OC)cc1 (stereo not given)	0	0	12	0	11	25
COCCN(CCOC)Cc1cc(=O)oc2cc(C)cc(C)c12	-	0	-	0	-	-
CCCc1cc(=O)[nH]c(SCC(=O)Nc2cccc(S(=O)(=O)N3CCCCC3)c2)n1	0	0	0	0	-	-
C[C@@H]1CN([C@H](C)CO)C(=O)c2c(c3ccccc3n2C)-c2ccccc2CO[C@H]1CN(C)S(=O)(=O)c1cn(C)cn1	0	0	0	0	-	-
CC(=O)Nc1ccc(S(=O)(=O)N2CCN(C(=O)c3ncoc3-c3ccccc3C)CC2)cc1	0	0	0	0	-	-
CCOC(=O)Cc1ccc(Nc2nc(NCc3cccs3)nc3ccsc23)cc1	0	0	15	0	0	0
COc1ccc(-c2cc3ccccc3oc2=O)cc1NC(=O)c1ccc(Br)o1	0	0	13.1	0	0	0
Brc1cccc(CNCC2CCCO2)c1 (stereo not given)	0	0	0	0	-	-
O=C(NCCc1ccccc1)c1noc2c1CCc1ccccc1-2	0	0	13	0	0	0
Cc1ccc(NC(=S)NC(=O)c2ccc(-c3ccc(Cl)cc3)o2)c(O)c1	0	0	16.4	0	20.9	0
N#Cc1sc2nc(-c3cccs3)cc(-c3ccc(F)cc3)c2c1N	0	0	35	0	19	0
COc1ccc(C2CC(=O)Nc3n[nH]c(-c4ccccc4)c32)cc1OC (stereo not given)	0	0	0	0	-	-
Cc1ccc(NC(=O)c2ccc(N/N=C/c3cccc(O)c3)c([N+](=O)[O-])c2)cc1	0	0	9.9	0	0	0
CC1(C(=O)NS(=O)(=O)c2ccc(Cl)cc2)CCN1C(=O)CC1CC1 (stereo not given)	0	0	0	0	-	-

Source: PubChem (several laboratories)
